From ChEMBL document CHEMBL4622853, “Design and synthesis of novel pyrrolo[2,3-b]pyridine derivatives targeting V600EBRAF” (Bioorg Med Chem, 2020)

Key:
[1] = test system: Serine/threonine-protein kinase B-raf (Homo sapiens), P15056 [V600E]; assay: Inhibition of human BRAF V600E mutant at 10 uM by ELISA
[2] = molecular target: T1, Serine/threonine-protein kinase B-raf (Homo sapiens, UniProt P15056); assay: Inhibition of human wild type BRAF at 10 uM by ELISA
Procedure, shortened: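 Wild-type BRAF kinase inhibition run in the same manner as the V600E-B-RAF ELISA, reported as percent inhibition at 10 µM.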

[3] = molecular target: Serine/threonine-protein kinase B-raf (Homo sapiens, UniProt P15056, V600E); assay: Inhibition of human BRAF V600E mutant by ELISA
[4] = molecular target: T1, Serine/threonine-protein kinase B-raf; assay: Inhibition of BRAF (unknown origin)

Serine/threonine-protein kinase B-raf (Homo sapiens), P15056 [V600E], sequence (P15056 whole entry V600E): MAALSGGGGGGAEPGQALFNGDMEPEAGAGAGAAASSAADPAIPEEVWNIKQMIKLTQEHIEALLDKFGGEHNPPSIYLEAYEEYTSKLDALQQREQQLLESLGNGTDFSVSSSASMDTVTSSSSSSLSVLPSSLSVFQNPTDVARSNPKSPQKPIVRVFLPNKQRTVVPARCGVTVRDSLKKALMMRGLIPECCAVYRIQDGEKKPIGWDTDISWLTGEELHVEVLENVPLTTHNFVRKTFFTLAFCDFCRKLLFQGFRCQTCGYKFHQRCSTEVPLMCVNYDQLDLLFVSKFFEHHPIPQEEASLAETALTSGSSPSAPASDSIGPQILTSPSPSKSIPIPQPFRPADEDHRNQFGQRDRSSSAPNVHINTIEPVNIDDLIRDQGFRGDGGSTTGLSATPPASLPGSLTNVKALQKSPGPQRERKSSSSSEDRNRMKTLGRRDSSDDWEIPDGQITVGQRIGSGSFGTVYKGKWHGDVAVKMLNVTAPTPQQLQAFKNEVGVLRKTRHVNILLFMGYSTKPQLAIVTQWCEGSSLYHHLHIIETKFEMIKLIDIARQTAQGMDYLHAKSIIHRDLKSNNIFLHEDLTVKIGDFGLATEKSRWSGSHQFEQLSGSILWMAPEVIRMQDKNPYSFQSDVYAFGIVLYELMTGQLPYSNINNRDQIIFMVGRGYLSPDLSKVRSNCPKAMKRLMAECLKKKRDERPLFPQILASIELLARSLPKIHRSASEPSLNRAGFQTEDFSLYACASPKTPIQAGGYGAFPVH
Serine/threonine-protein kinase B-raf (Homo sapiens, UniProt P15056, V600E), sequence (P15056 2-766 V600E limits assumed): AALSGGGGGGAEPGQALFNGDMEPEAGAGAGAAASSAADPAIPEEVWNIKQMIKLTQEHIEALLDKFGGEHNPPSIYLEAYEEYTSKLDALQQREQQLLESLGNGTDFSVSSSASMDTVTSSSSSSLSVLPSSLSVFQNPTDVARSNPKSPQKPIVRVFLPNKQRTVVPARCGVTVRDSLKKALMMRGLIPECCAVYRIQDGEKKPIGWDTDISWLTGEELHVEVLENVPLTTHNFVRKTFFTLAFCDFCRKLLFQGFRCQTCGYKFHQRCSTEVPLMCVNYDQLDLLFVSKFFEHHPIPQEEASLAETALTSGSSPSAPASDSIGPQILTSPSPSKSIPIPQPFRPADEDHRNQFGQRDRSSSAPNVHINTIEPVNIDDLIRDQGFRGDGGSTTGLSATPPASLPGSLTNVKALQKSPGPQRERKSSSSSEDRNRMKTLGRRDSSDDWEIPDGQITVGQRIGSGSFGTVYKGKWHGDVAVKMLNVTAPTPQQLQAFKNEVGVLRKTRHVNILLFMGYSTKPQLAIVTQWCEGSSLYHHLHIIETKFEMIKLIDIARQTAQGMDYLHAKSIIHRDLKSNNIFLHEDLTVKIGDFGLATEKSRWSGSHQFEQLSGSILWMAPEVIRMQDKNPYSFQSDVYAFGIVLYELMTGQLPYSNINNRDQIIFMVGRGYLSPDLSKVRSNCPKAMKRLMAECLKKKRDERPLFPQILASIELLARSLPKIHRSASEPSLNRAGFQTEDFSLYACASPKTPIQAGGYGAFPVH
T1 sequence (P15056 whole entry): as the sequence (P15056 whole entry V600E) above, with E600V counted along it

SMILES | inhibition [1] [%] | inhibition [2] [%] | IC50 [3] [nM] | IC50 [4] [nM]
O=C(NCCNc1nccc(-n2ccc3cccnc32)n1)c1ccc(C(F)(F)F)cc1 | 32.9 | 12.1 |  | 
O=S(=O)(NCCCNc1nccc(-n2ccc3cccnc32)n1)c1cccc(Br)c1 | 96.7 | 89.4 | 500 | 
O=S(=O)(NCCCNc1nccc(-n2ccc3cccnc32)n1)c1ccccc1 | 95.5 | 81.4 | 750 | 
O=C(Nc1ccc(F)c(C(=O)c2c[nH]c3ncccc23)c1F)Nc1cccc2ccccc12 | 85.6 | 68.9 |  | 
O=C(NCCNc1nccc(-n2ccc3cccnc32)n1)c1ccccc1 | 86.3 | 86.3 |  | 
O=S(=O)(NCCNc1nccc(-n2ccc3cccnc32)n1)c1cccc(C(F)(F)F)c1 | 18.1 | 10.2 |  | 
O=C(NCCNc1nccc(-n2ccc3cccnc32)n1)c1ccc(F)cc1 | 70 | 56.8 |  | 
CCCS(=O)(=O)Nc1ccc(F)c(-n2cc(-c3cncnc3)c3nc(N(C)C4CCN(CC)CC4)ccc32)c1F [XP-102] |  |  |  | 0.4
O=C(NCCCNc1nccc(-n2ccc3cccnc32)n1)c1c(F)cccc1F | 72.6 | 67.2 |  | 
O=C(Nc1ccccc1)Nc1ccc(F)c(C(=O)c2c[nH]c3ncccc23)c1F | 94.5 | 86.5 |  | 
O=C(NCCCNc1nccc(-n2ccc3cccnc32)n1)C1CCCCC1 | 49.6 | 41.2 |  | 
Cc1ccc(NC(=O)Nc2ccc(F)c(C(=O)c3c[nH]c4ncccc34)c2F)cc1 | 98.4 | 77.6 | 85 | 
O=C(NCCCNc1nccc(-n2ccc3cccnc32)n1)c1ccc(Cl)cc1 | 80.7 | 72.1 |  | 

More lines, main results first:

inhibition [1] [%] | inhibition [2] [%] | IC50 [3] [nM] | SMILES | IC50 [4] [nM]
95.2 | 79.7 | 880 | O=S(=O)(NCCCNc1nccc(-n2ccc3cccnc32)n1)c1ccc(F)cc1 | 
96.8 | 66.5 |  | O=S(=O)(NCCCNc1nccc(-n2ccc3cccnc32)n1)c1ccc(Cl)cc1 | 
65.3 | 55.2 |  | O=S(=O)(NCCNc1nccc(-n2ccc3cccnc32)n1)c1cccc(Br)c1 | 
97.7 | 75.2 | 350 | O=S(=O)(NCCCNc1nccc(-n2ccc3cccnc32)n1)c1ccc(Br)cc1 | 
63.7 | 49.2 |  | O=S(=O)(NCCNc1nccc(-n2ccc3cccnc32)n1)c1ccc(Cl)cc1 | 
65.9 | 44.6 |  | O=S(=O)(NCCNc1nccc(-n2ccc3cccnc32)n1)c1ccc(Br)cc1 | 
